EBV gp42 block – inhibitors of Epstein-Barr virus glycoprotein 42. hit rate 0.42% among 220,000. Fluorescence polarization binding assay, mP read-out. AID 1085. Q1HVG2. inhibition, % (tested at 21.74 µM); in the data active means inhibition above about 50%
Target sequence (Q1HVG2 whole entry, looked up): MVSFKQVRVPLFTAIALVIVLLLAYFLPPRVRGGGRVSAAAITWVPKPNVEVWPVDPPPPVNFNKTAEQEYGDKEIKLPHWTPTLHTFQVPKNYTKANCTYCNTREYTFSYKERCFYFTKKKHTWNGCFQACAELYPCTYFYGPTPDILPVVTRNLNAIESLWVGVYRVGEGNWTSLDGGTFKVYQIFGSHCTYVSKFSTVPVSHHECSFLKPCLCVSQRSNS
CHOP inh – CHOP inhibition in unfolded protein response. CHO-K1 CHOP-promoter luciferase, tunicamycin-induced, 15-18 h. inhibition, % at 10 µM. hit rate 3.8% among 220,000. AID 2732;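 active means compounds that reduced the stress-induced luciferase reporter signal by more than about 70% of percent inhibition, limit read from the data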;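 further: 0% = tunicamycin plus vehicle and 100% = wells without tunicamycin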
MPTP block – permeability transition pore inhibition; isolated mouse mitochondria, Ca2+ swelling absorbance, 30 min; inhibition, % at 10 µM; hit rate 1.4% among 360,000;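 active means inhibition of 50% or more, scaled per plate between neutral and stimulator controls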;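 further: 0% = DMSO wells given calcium and 100% = 1 mM EGTA wells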
TbMetRS inhib – Trypanosoma brucei MetRS inhibition; hit rate 0.4% among 360,000; inhibition, % at 11.9 µM; AID 624268; purified T. brucei MetRS, ATP depletion, Kinase-Glo luminescence;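 active means inhibition above a per-plate cutoff of the control wells' mean inhibition plus 3 SD, cut at about 5.5% in these data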;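 further: 0% = DMSO wells median and 100% = median of wells with control inhibitor compound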
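Test system – parasite MetRS enzyme · Reagent – substrates ATP, L-methionine and bulk Escherichia coli tRNA · Doses – 11.9 µM compound single dose, 0.9% DMSO · Times – 15 min enzyme-compound preincubation, 2 h reaction, 10 min detection, 25 °C · Signal – Kinase-Glo luminescence, ATP depletion format · Controls – DMSO-only wells as low control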
GRIN3A LBD mod – modulators (binders) of human NR3A ligand-binding domain. NR3A LBD differential scanning fluorimetry, Tm shift; 0% = protein alone, 100% = glycine-bound protein. Tm shift relative to glycine control, % at 25 µM. hit rate 2.5% among 340,000;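 active means melting temperature shift of at least 10% of the positive control shift, at one fixed dose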
WT yeast gro inh – growth inhibition of WT yeast, mitochondrial fusion screen; mitochondrial fusion phenotypic screen, WT strain; inhibition, % at 10 µM; hit rate 2.1% among 190,000; in the data active means inhibition above about 58%; tested in S. cerevisiae
Numbers without * were called inactive; / = no result shown. Only some compounds are listed: those with a hit (about 6.4% of all), similar ones and a draw of the others.

SMILES	EBV gp42 block	CHOP inh	MPTP block	TbMetRS inhib	GRIN3A LBD mod	WT yeast gro inh
Cc1ccc(-n2[nH]c(C)c(/C=N/NC(=O)c3ccc(O)cc3O)c2=O)cc1	/	/	0.5	-3.3	13.3*	/
O=C(CSc1nc2ccccc2o1)N1c2ccccc2Sc2ccc(C(F)(F)F)cc21	-0.4	19.0	5.2	-0.5	11.9*	12.3
O=C(NCCSCc1c(F)cccc1Cl)Nc1ccccc1	/	/	1.0	7.8*	-5.2	/
c1ccc(-c2nc(NCc3ccco3)c3oc4ccccc4c3n2)cc1	-9.5	92.4*	1.8	-0.5	3.5	-6.2
N#Cc1ccccc1NC(=O)CNc1ccc(Cl)c(C(F)(F)F)c1	-24.1	10.0	0.3	0.7	-10.2	15.6
COC(=O)c1sc(-c2ccc(C(C)(C)C)cc2)cc1NC(=O)CSCC(=O)O	14.8	76.6*	13.2	0.0	-437.0	/
CCC(=O)Nc1nc(C)c(-c2csc(Nc3ccc(C(=O)O)cc3)n2)s1	/	/	-1.1	0.0	1.5	/
CC(C)OC(=O)c1nnn(-c2nonc2N)c1CN1CCCCCC1	-14.3	-6.8	0.8	-0.3	-0.1	-8.6
O=c1cc(-c2ccc(C3CCCCC3)cc2)[nH][nH]1	10.6	55.0	-0.2	-0.4	-10.5	68.8*
N=c1oc2ccc(Br)cc2cc1C(=O)NCc1ccccc1	/	/	-0.2	-0.1	0.8	/
O=C(NCc1c(O)ccc2ccccc12)c1ccccc1	/	/	0.2	0.1	-4.0	/
C=CCn1c(SC(C)C(=O)Nc2ccc(F)c(F)c2F)nnc1C1CC1 (stereo not drawn)	/	/	0.5	-0.4	-1.7	/
O=C(CCc1nc2ccccc2c(=O)[nH]1)Nc1ccc(F)cc1	1.1	1.3	0.6	-0.8	-1.1	-3.5
COc1ccc2[nH]cc(CCn3ccc(O)c(C/C=C/c4ccccc4)c3=O)c2c1	-6.0	20.2	1.0	-0.6	13.1*	-4.4
Cc1ccc(S(=O)(=O)N2C[C@H]3[C@H]4C(=O)N(C5CCCCC5)C(=O)[C@H]4CC(=O)[C@H]3[C@@H]2c2ccccc2Cl)cc1	/	/	0.5	-0.3	/	/
CC(=O)Nc1cccc(NC(=O)CCn2c(=O)sc3ccccc32)c1	-0.4	25.4	0.0	-0.2	-2.2	6.1
Cc1ccc(NS(=O)(=O)c2csc(C(N)=O)c2)c(C)c1	/	/	-0.1	1.5	1.6	/
COC(=O)c1c(C)c2c(C)cc3ccccn3c-2c1C(=O)OC	7.9	17.9	-1.4	-0.7	-0.2	-3.8
Clc1ccccc1OCc1nc(-c2ccccn2)no1	-12.0	39.2	-0.8	0.5	10.8*	-9.3
O=C(CN1CCN(c2ccccn2)CC1)N1c2ccccc2Sc2ccc(C(F)(F)F)cc21	7.8	57.9	-1.6	-1.7	2.2	66.4*
CC(OC(=O)CN(C)S(=O)(=O)c1ccc(Cl)cc1)C(=O)Nc1cccc(Cl)c1 (stereo not drawn)	3.2	82.8*	17.4	-0.6	-0.3	10.2
COc1ccc(CCNC(=O)COc2nsnc2N2CCOCC2)cc1OC	81.7*	0.0	0.1	-0.9	-1.0	-16.1
O=C(Cn1nnc(-c2ccccc2NC(=O)c2ccco2)n1)Nc1ccccc1	-15.8	85.3*	-2.3	-0.9	3.0	-22.3
CCc1cc2cc(C)cc(C)c2nc1SCC(=O)N1CCCC1	-1.1	87.2*	0.0	-0.5	-2.3	-22.2
COc1ccc(C(=O)N2CCN(c3ncnc4c(-c5ccccc5)nsc34)CC2)cc1	-11.9	41.2	-0.6	0.3	1.1	5.5
SMILES	EBV gp42 block	CHOP inh	MPTP block	TbMetRS inhib	GRIN3A LBD mod	WT yeast gro inh
CCCCNC(=O)c1onc(CSc2cccc(F)c2)c1C(=O)O	-8.7	-3.5	1.2	-0.1	-3.9	8.8
Clc1cncc(Cl)c1NNc1c2ccccc2nc2ccccc12	4.1	47.0	5.4	-0.9	-16.2	82.6*
Cc1cc(NS(=O)(=O)c2ccc(Nc3nc(-c4sc(N)nc4C)cs3)cc2)no1	-8.0	6.6	-1.2	1.6	-1.8	4.0
CN(C(=O)CN1C(=O)c2ccc([N+](=O)[O-])cc2C1=O)C1CCCCC1	/	/	0.5	-0.3	-0.6	/
Fc1ccc(NC(=S)N/N=C/c2cccc(Br)c2)c(F)c1	-3.2	95.2*	8.7	0.5	32.0*	21.8
Cc1c(Cl)cccc1Nc1nc(N)nc(CSc2nc3ccccc3s2)n1	-0.5	27.2	-0.7	0.6	11.3*	72.3*
COc1ccc(Cn2c(O)c(C=Nc3ccc(OC)cc3)c3ccccc3c2=O)cc1	3.6	0.5	2.8	-0.4	-1.8	-10.3
CCc1ccc(-c2nnn(CCC(=O)OC)n2)cc1	-2.6	75.4*	-3.9	-0.9	0.5	4.9
O=C(Oc1ccc2c(c1)OCO2)C12CC3CC(CC(C3)C1)C2	-10.4	51.5	-1.0	0.2	0.4	-3.5
N=c1c2c(n(Cc3ccc(Br)cc3)c3c1CCC3)CCCC2	-9.3	9.5	12.6	-0.1	-4.1	58.1*
O=C(CN1CCN(Cc2ccccc2)CC1)c1ccc(Br)cc1	-22.8	0.2	1.5	-0.1	11.2*	4.7
Cc1ccc(-c2csc3ncn(-n4c(C)ccc4C)c(=O)c23)o1	4.4	79.2*	-4.1	0.8	-0.2	-8.1
CC(=O)Nc1ccc(NC(=O)c2cccc(-c3cc4ccccc4oc3=O)c2)cc1	0.6	-15.4	0.5	0.3	-4.0	-3.7
Cc1[nH]c2ccccc2c1C(=O)COC(=O)c1ccc([N+](=O)[O-])s1	-23.9	-95.2	-1.9	0.4	-7.5	98.3*
CCc1ccc(C2(C)SC(NC(C)=O)=NN2C(C)=O)cc1 (stereo not drawn)	-21.2	8.9	-0.4	-0.5	-2.1	-12.3
COc1ccc(C(=O)Nc2ccc(S(=O)(=O)N3CCN(C)CC3)cc2)cc1[N+](=O)[O-]	/	/	0.5	-0.1	8.2	/
C[C@@H](C[C@@H](O)[C@H](O)C(C)(C)O)[C@@H]1CC[C@]2(C)C3=CC[C@H]4C(C)(C)C(=O)CC[C@]4(C)[C@H]3CC[C@@]12C	10.9	56.8	5.2	-0.3	-8.8	60.3*
Cc1c(C(=O)N/N=C/c2cccc(O)c2)nnn1-c1nonc1N	/	/	-2.6	-0.2	11.5*	/
COc1cccc(C(=O)COC(=O)C(C)N2C(=O)c3ccccc3C2=O)c1 (stereo not drawn)	-26.4	5.3	1.3	0.2	13.7*	3.7
Cc1ccc(-c2nnn(CC(=O)N3CCCc4ccccc43)n2)cc1	4.6	84.4*	0.3	-0.7	-0.8	14.6
CCc1ccc(-c2cn3nc(C)c(C)nc3n2)cc1	-21.3	91.9*	-0.5	-1.7	-0.3	24.3
COc1cc2nc(NC(=O)c3ccccc3)sc(=O)c2cc1OC	/	/	0.1	-0.2	42.3*	/
Cc1ccc(C(C(=O)NC(C)(C)C)N(Cc2cccs2)C(=O)c2ccc3c(c2)OCCO3)cc1 (stereo not drawn)	-6.8	30.1	-0.9	-0.8	-1.3	71.5*
CCOC(=O)N1CCC(NC(=O)c2cc(-c3ccc(F)cc3)[nH]c2C)CC1	-8.0	5.2	-0.6	-0.2	0.0	67.3*
O=C(Nc1ccccc1-c1ccccc1)C1CCCN(c2ncccn2)C1 (stereo not drawn)	-18.0	5.5	-0.8	-0.9	-0.8	44.6
CCOC(=O)C1(C)NC(c2cccs2)C2C(=O)N(c3ccc(C)cc3)C(=O)C21 (stereo not drawn)	-4.2	29.5	0.3	0.1	-1.9	11.0
CCOC(=O)c1ccc(CSc2ncn[nH]2)o1	4.8	20.4	-1.8	-1.1	-1.0	4.3
Cc1ccc(S(=O)(=O)N/N=C\c2ccc3c(c2)OCO3)cc1C	/	/	0.4	-0.2	-2.0	/
N#Cc1c(N)n(Cc2ccccc2)c(=O)c2cc([N+](=O)[O-])ccc12	/	/	1.6	-0.5	-2.7	/
Clc1ccc(-n2nnnc2-c2cnc3ccc(Cl)cc3c2-c2ccccc2)cc1	-23.6	19.5	-0.2	-0.1	0.2	/
